This is a sample that favours compounds with a hit; in the whole collection about 2.1% have one here.
MC4R antag cAMP: antagonists of human melanocortin 4 receptor (MC4R). P32245. MC4R-expressing cells, MTII-stimulated cAMP, LANCE TR-FRET. inhibition, % at 6.5 µM. hit rate 0.48% among 360,000. AID 540295;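 active means inhibition above its plate's cutoff, the mean of tested wells on that plate plus 3 SD, cut at about 29% in these data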;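 further: 0% = Melanotan II alone and 100% = Melanotan II plus saturating MCL0020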
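system = U2OS cells with stable human MC4R expression | also added = Melanotan II challenge after compound preincubation | dosing = one concentration, 6.5 µM nominal | incubation = compound 30 min, challenge 1 h, detection 1 h | measured by = TR-FRET with Eu-cAMP and labeled anti-cAMP, 671 nm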
F508del corr: correctors of CFTR F508del function in bronchial epithelial cells | CFBE cells, YFP halide quenching; stimulated with forskolin plus potentiator P3; % fluorescence drop versus neutral controls | activity (quench increase), % at 7.58 µM | hit rate 0.36% among 350,000 | AID 720511;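 active means mean added fluorescence quench of at least 8% versus neutral control, with both replicates also reaching 8%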;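 further: cells transiently co-express mutant CFTR-F508del with the halide-sensitive YFP; corrector assay measuring rescue of mutant channel to the surface after 24 h compound exposure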
MC4R ag barr: activates human MC4R beta-arrestin recruitment. P32245. activation, % at 8.9 µM. U2OS MC4R beta-arrestin complementation, luminescence; percent of melanotan II response, DMSO zero. hit rate 0.98% among 360,000. AID 540308;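 active means activation above a per-plate cutoff, the mean activation of sample wells on that plate plus 3 SD, cut at about 8% in these data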
SMARCA2 activ: activators of SMARCA2 function | MG213 cells, MMTV-luciferase reporter, dexamethasone, overnight | activation, % at 9.1 µM | hit rate 1% among 370,000 | AID 652017; in the data active means activation above about 7.8%;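 further: 0% = vehicle wells and 100% = reference activator wells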
MC4R barr ag: human MC4R beta-arrestin agonism confirmation | hit rate 31% among 2,400 | activation, % at 8.9 µM | U2OS MC4R beta-arrestin recruitment, luminescence; scaled DMSO 0%, Melanotan II 100% | shares compounds with MC4R ag barr | AID 602192;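 active means mean activation across replicates above the hit cutoff set in the earlier primary screen, cut at about 8% in these data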
MOR DOR agonist: counter-screen for MC4R agonists: agonists of mu-delta opioid heterodimer; shares compounds with MC4R ag barr; U2OS PathHunter beta-arrestin, beta-gal luminescence; percent of deltorphin B response, DMSO zero; activation, % at 9.2 µM; hit rate 5.8% among 2,400; AID 602194;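 active means mean activation across replicates exceeds the hit threshold derived in the earlier primary screen, cut at about 18% in these data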;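 further: 100% = deltorphin B at 0.9 µM final and 0% = DMSO alone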
Numbers without * were called inactive; / = not tested or not shown; ! = repeats disagree.

SMILES	MC4R antag cAMP	F508del corr	MC4R ag barr	SMARCA2 activ	MC4R barr ag	MOR DOR agonist
O=C(Nc1cccc(-c2nc3cccnc3s2)c1)c1ccco1	-2	1	0	1	/	/
O=C(Nc1ccc(S(=O)(=O)N2CCOCC2)cc1)c1ccc([N+](=O)[O-])o1	10	0	-1	-3	/	/
C[C@@H]1CN([C@@H](C)CO)C(=O)c2cccc(NS(=O)(=O)c3ccc(Cl)cc3)c2O[C@H]1CN(C)C(=O)Nc1ccc(C(F)(F)F)cc1	/	-2	/	/	/	/
CCOc1ccc(OCC)c(NC(=O)c2nnn(CC(=O)Nc3cc(C)cc(C)c3)c2N)c1	0	-4	42*	-3	18*	9
CO[C@H]1CN(C)C(=O)c2ccc(NC(=O)C3CCCCC3)cc2OC[C@H](C)NC[C@H]1C	/	2	/	/	/	/
O=C(OCn1ncc(Br)c(Br)c1=O)c1ccccc1Cl	6	/	-2	/	/	/
OC(c1cccc(Cl)c1)c1ncc(-c2ccc(Oc3ccccc3)cc2)[nH]1 (configuration not stated)	2	0	2	-3	/	/
C[C@H]1CN([C@@H](C)CO)C(=O)c2cccc(NC(=O)Nc3ccc(F)cc3)c2O[C@H]1CN(C)S(=O)(=O)c1ccccc1	/	-2	/	/	/	/
COC(=O)C(Cc1ccccc1)NC(=O)CCC(=O)NC(C)CCc1ccccc1 (configuration not stated)	16	-1	1	-5	/	/
Cc1ccccc1OCC(=O)N=Nc1c(O)n(C)c2ccccc12	4	0	18*	0	5	4
Clc1ccc(-c2nc3nc4ccccc4nc3n2Cc2ccco2)cc1	-1	/	20*	3	-2	4
CN1C(=O)c2cc(NC(=O)c3ccc(F)cc3)ccc2OC[C@H]2O[C@H](CC(=O)NCC3CCCCC3)CC[C@H]21	/	-3	/	/	/	/
CC1CCc2nc(/C(C#N)=C/c3cccnc3)sc2C1 (configuration not stated)	2	-1	-1	5	/	/
COc1ccc(Cn2c(SCc3ccc(C)cc3)nc3cc(OC)c(OC)cc3c2=N)cc1Cl	-4	/	28*	9.2*	7	19*
COc1ccccc1CNC(=O)C[C@@H]1C=C[C@H](NC(=O)CN(C)C)[C@@H](CO)O1	/	1	/	/	/	/
O=C(CSc1ccccc1)Nc1ccc(C(=O)Nc2ccc(O)cc2)cc1	5	-1	28*	-2	15*	5
Cc1ccc(-n2nc3ccc(NC(=O)c4ccco4)cc3n2)cc1	20	/	1	1	/	/
Cc1cc(SCc2cc(=O)[nH]c3ccccc23)nc2ccccc12	-3	/	12*	0	3	5
C[C@@H]1CCCCO[C@@H](CN(C)Cc2ccc(C(=O)O)cc2)[C@H](C)CN([C@@H](C)CO)C(=O)c2cc(NC(=O)c3ccncc3)ccc2O1	/	-1	/	/	/	/
COc1ccc(CCN2C(=O)C(Oc3ccccc3)C2c2ccc3c(c2)OCO3)cc1 (configuration not stated)	7	2	18*	-3	0	3
O=C(NC1CCC1)[C@@H]1[C@@H](CO)[C@@H]2Cn3c(ccc(-c4ccncc4)c3=O)[C@H]1N2CC1CC1	/	-2	/	/	/	/
COc1ccc(CCN2C(=O)c3ccncc3C2=O)cc1OC	7	/	14*	-1	1	3
O=C(CSc1ncnc2c1cnn2-c1ccccc1)Nc1ccccc1	14	5	18*	-3	5	5
CN1CCN(C(=O)C[C@H]2CC[C@H]3[C@@H](COC[C@H](O)CN3Cc3ccc(Oc4ccccc4)cc3)O2)CC1	/	-2	/	/	/	/
COc1ccc(-c2cc(NC=O)c3ncc(-c4ccc(C(C)=O)cc4)n3c2)cc1OC	8	-1	11*	7.9*	9.0*	3
CC(NC(C(=O)c1ccccc1)c1ccccc1)c1ccccc1 (configuration not stated)	15	-1	12*	4	0	6
COc1ccccc1-c1cc(NC(C)=O)c2ncc(-c3cccc(C(C)=O)c3)n2c1	-17	3	11*	-4	18*	4
CC(C)(C)c1ccc(/C=N/NC(=O)Cc2c[nH]c3ccccc23)cc1	-1	/	10*	-1	5	11

High-throughput results (PubChem)
